According to ChEMBL document CHEMBL5724801, “EUbOPEN Chemogenomics Library - Multiplex” (2024):
Values joined by “and” are separate entries in the source; they are usually repeats but may differ in a detail not shown here. Equal entries are not always repeated.

System: HEK-293T
Assay: Multiplex assay against HEK293T
Type: toxicity, cell-based
Conditions: human
In short: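 Cells stained live at seeding with Hoechst33342, BioTracker Green Microtubule Cytoskeleton Dye, MitoTracker Red and Annexin V Alexa Fluor 680 were imaged on a CQ1 microscope at 37°C and 5% CO2 after compound addition. Their classification by CellPathfinder machine-learning gating ran from Hoechst high-intensity objects versus normal cells, to healthy, pyknosed or fragmented nuclei among normal cells, to mitotic or apoptotic among pyknosed cells. Tubulin, mitochondrial-mass and membrane-permeability phenotypes are per cents of healthy-nucleus cells.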

[1] = 12 h, 1 µM, compound concentration 1 uM
[2] = 12 h, 10 µM, compound concentration 10 uM
[3] = 24 h, 1 µM, compound concentration 1 uM
[4] = 24 h, 10 µM, compound concentration 10 uM
[5] = 48 h, 1 µM, compound concentration 1 uM
[6] = 48 h, 10 µM, compound concentration 10 uM

CSc1nc(NC2CCCC2)c([N+](=O)[O-])c(NC2CCCC2)n1 [GS-39783]
Population Apoptotic (%) [1]: 45% and 40% | Population Fragmented Nuclei (%) [1]: 11% and 3% | Population Healthy Nuclei (%) [1]: 74% and 85% | Population Hoechst High Intensity Objects (%) [1]: 8% and 4% | Population Membrane Permeable-Phenotype (%) [1]: 0% | Population Mitochondria Different-Phenotype (%) [1]: 41% and 68% | Population Mitotic Cells (%) [1]: 54% and 59% | Population Normal (%) [1]: 91% and 95% | Population Pyknosed Nuclei (%) [1]: 14% and 11% | Population Tubulin-Different-Phenotype (%) [1]: 30% and 27% | Total Cell Count [1]: 346 and 301 | Population Apoptotic (%) [2]: 29% and 40% | Population Fragmented Nuclei (%) [2]: 6% and 5% | Population Healthy Nuclei (%) [2]: 81% and 84% | Population Hoechst High Intensity Objects (%) [2]: 6% and 5% | Population Membrane Permeable-Phenotype (%) [2]: 0% | Population Mitochondria Different-Phenotype (%) [2]: 50% and 68% | Population Mitotic Cells (%) [2]: 70% and 60% | Population Normal (%) [2]: 93% and 94% | Population Pyknosed Nuclei (%) [2]: 12% and 10% | Population Tubulin-Different-Phenotype (%) [2]: 40% and 29% | Total Cell Count [2]: 449 and 406 | Population Apoptotic (%) [3]: 30% and 38% | Population Fragmented Nuclei (%) [3]: 12% and 7% | Population Healthy Nuclei (%) [3]: 76% and 84% | Population Hoechst High Intensity Objects (%) [3]: 7% and 8% | Population Membrane Permeable-Phenotype (%) [3]: 0% | Population Mitochondria Different-Phenotype (%) [3]: 25% and 51% | Population Mitotic Cells (%) [3]: 69% and 61% | Population Normal (%) [3]: 92% and 91% | Population Pyknosed Nuclei (%) [3]: 11% and 7% | Population Tubulin-Different-Phenotype (%) [3]: 19% | Total Cell Count [3]: 492 and 360 | Population Apoptotic (%) [4]: 27% and 37% | Population Fragmented Nuclei (%) [4]: 11% and 8% | Population Healthy Nuclei (%) [4]: 78% and 83% | Population Hoechst High Intensity Objects (%) [4]: 5% and 6% | Population Membrane Permeable-Phenotype (%) [4]: 1% and 0% | Population Mitochondria Different-Phenotype (%) [4]: 30% and 52% | Population Mitotic Cells (%) [4]: 72% and 62% | Population Normal (%) [4]: 94% and 93% | Population Pyknosed Nuclei (%) [4]: 10% and 7% | Population Tubulin-Different-Phenotype (%) [4]: 30% and 28% | Total Cell Count [4]: 553 and 474 | Population Apoptotic (%) [5]: 35% and 30% | Population Fragmented Nuclei (%) [5]: 15% and 13% | Population Healthy Nuclei (%) [5]: 74% and 77% | Population Hoechst High Intensity Objects (%) [5]: 3% and 6% | Population Membrane Permeable-Phenotype (%) [5]: 1% and 0% | Population Mitochondria Different-Phenotype (%) [5]: 22% and 32% | Population Mitotic Cells (%) [5]: 64% and 69% | Population Normal (%) [5]: 96% and 93% | Population Pyknosed Nuclei (%) [5]: 9% and 8% | Population Tubulin-Different-Phenotype (%) [5]: 22% and 24% | Total Cell Count [5]: 775 and 505 | Population Apoptotic (%) [6]: 17% and 30% | Population Fragmented Nuclei (%) [6]: 14% and 13% | Population Healthy Nuclei (%) [6]: 78% and 77% | Population Hoechst High Intensity Objects (%) [6]: 3% and 5% | Population Membrane Permeable-Phenotype (%) [6]: 1% and 0% | Population Mitochondria Different-Phenotype (%) [6]: 27% and 35% | Population Mitotic Cells (%) [6]: 82% and 69% | Population Normal (%) [6]: 96% and 94% | Population Pyknosed Nuclei (%) [6]: 7% and 8% | Population Tubulin-Different-Phenotype (%) [6]: 21% | Total Cell Count [6]: 856 and 647

CC[C@H](Nc1ncnc2[nH]cnc12)c1nc2cccc(F)c2c(=O)n1-c1ccccc1 [IDELALISIB]
Population Apoptotic (%) [1]: 9.6% and 7.3% | Population Fragmented Nuclei (%) [1]: 0.69% and 2.22% | Population Healthy Nuclei (%) [1]: 58.33% and 21.67% | Population Hoechst High Intensity Objects (%) [1]: 0% | Population Membrane Permeable-Phenotype (%) [1]: 1.19% and 0% | Population Mitochondria Different-Phenotype (%) [1]: 34.13% and 17.95% | Population Mitotic Cells (%) [1]: 90.4% and 92.7% | Population Normal (%) [1]: 100% | Population Pyknosed Nuclei (%) [1]: 40.97% and 76.11% | Total Cell Count [1]: 432 and 180 | Population Apoptotic (%) [2]: 16.78% and 14.29% | Population Fragmented Nuclei (%) [2]: 0.89% and 4.58% | Population Hoechst High Intensity Objects (%) [2]: 0% | Population Membrane Permeable-Phenotype (%) [2]: 0% and 7.69% | Population Mitochondria Different-Phenotype (%) [2]: 29.11% and 15.38% | Population Mitotic Cells (%) [2]: 83.22% and 85.71% | Population Normal (%) [2]: 100% | Population Pyknosed Nuclei (%) [2]: 63.84% and 86.93% | Population Tubulin-Different-Phenotype (%) [2]: 34.18% and 38.46% | Total Cell Count [2]: 224 and 153 | Population Apoptotic (%) [3]: 20.57% and 16.42% | Population Fragmented Nuclei (%) [3]: 1.62% and 1.42% | Population Healthy Nuclei (%) [3]: 75.57% and 35.07% | Population Hoechst High Intensity Objects (%) [3]: 0% | Population Membrane Permeable-Phenotype (%) [3]: 1.07% and 0% | Population Mitochondria Different-Phenotype (%) [3]: 15.42% and 12.16% | Population Mitotic Cells (%) [3]: 79.43% and 83.58% | Population Normal (%) [3]: 100% | Population Pyknosed Nuclei (%) [3]: 22.82% and 63.51% | Population Tubulin-Different-Phenotype (%) [3]: 9.85% and 5.41% | Total Cell Count [3]: 618 and 211 | Population Apoptotic (%) [4]: 22.55% and 30.43% | Population Fragmented Nuclei (%) [4]: 2.07% and 3.7% | Population Healthy Nuclei (%) [4]: 62.76% and 25.31% | Population Hoechst High Intensity Objects (%) [4]: 0.34% and 0% | Population Membrane Permeable-Phenotype (%) [4]: 2.75% and 2.44% | Population Mitochondria Different-Phenotype (%) [4]: 40.11% and 19.51% | Population Mitotic Cells (%) [4]: 77.45% and 69.57% | Population Normal (%) [4]: 99.66% and 100% | Population Pyknosed Nuclei (%) [4]: 35.17% and 70.99% | Population Tubulin-Different-Phenotype (%) [4]: 61.54% and 26.83% | Total Cell Count [4]: 291 and 162 | Population Apoptotic (%) [5]: 5.47% and 12.5% | Population Fragmented Nuclei (%) [5]: 2.71% and 1.53% | Population Healthy Nuclei (%) [5]: 87.1% and 67.82% | Population Hoechst High Intensity Objects (%) [5]: 0% and 0.38% | Population Membrane Permeable-Phenotype (%) [5]: 5.58% and 2.26% | Population Mitochondria Different-Phenotype (%) [5]: 15.63% and 14.69% | Population Mitotic Cells (%) [5]: 94.53% and 87.5% | Population Normal (%) [5]: 100% and 99.62% | Population Apoptotic (%) [6]: 17.44% and 25.24% | Population Fragmented Nuclei (%) [6]: 2.23% and 1.97% | Population Healthy Nuclei (%) [6]: 80.32% and 47.29% | Population Hoechst High Intensity Objects (%) [6]: 0.2% and 0% | Population Membrane Permeable-Phenotype (%) [6]: 6.31% and 1.04% | Population Mitochondria Different-Phenotype (%) [6]: 64.39% and 55.21% | Population Mitotic Cells (%) [6]: 82.56% and 74.76% | Population Normal (%) [6]: 99.8% and 100% | Population Pyknosed Nuclei (%) [6]: 17.44% and 50.74% | Total Cell Count [6]: 494 and 203
